From article PMC6541004 (Antiviral research, 2018)
Read-outs that look alike come from different tables or passages of the source.

Legend:
[1] = test system: oleic acid-induced LD in DENV2 infected BHK-21 cells; assay: Oil Red O staining of lipid droplets; type: cell-based; settings: 0.1 mM oleic acid-BSA, 5 μM, 24 h, absorbance at 405 nm
How it was run: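 BHK-21 cells in MEM with 10% FBS were infected with DENV2 at MOI 1 for 1 h. They were then incubated for 24 h in MEM with 0.1 mM oleic acid-BSA plus test compound (5 μM in imaged wells), with 1% DMSO as negative control. Cells were PBS-washed, fixed in 4% paraformaldehyde for 10 min, and stained with ORO and DAPI. Dye was extracted in 100% isopropanol and read at A405. Duplicates were averaged.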

[2] = Cell-based cytotoxicity assay; parameters: species or system Baby Hamster; settings: hamster
actin = settings: read-out: IC50 of inhibition of actin polymerization; ref Dhar et al., 2015; cited from earlier work
DENV2 = assay: Plaque assay of DENV2 infectivity; type: cell-based; settings: Dengue virus, DENV2, read-out: EC50 (PFU)
DENV2 replicon = assay: microbe, parasite or virus in culture; type: cell-based; settings: Dengue virus, DENV2, BHK-21, 24 h, read-out: EC50 (replicon)
DENV2 NS2B-NS3pro = DENV2 NS2B-NS3pro (Dengue virus type 2, UniProt P14340); assay: In vitro protease assay; type: biochemical
Chain of DENV2 NS2B-NS3pro (P14340 1476-1653): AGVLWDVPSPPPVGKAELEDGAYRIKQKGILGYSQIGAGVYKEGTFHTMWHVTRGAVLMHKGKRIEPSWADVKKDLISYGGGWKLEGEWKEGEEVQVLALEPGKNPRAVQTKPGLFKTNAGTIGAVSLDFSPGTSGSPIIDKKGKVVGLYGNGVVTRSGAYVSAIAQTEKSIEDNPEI
Chain of DENV2 NS2B-NS3pro (P14340 1398-1437): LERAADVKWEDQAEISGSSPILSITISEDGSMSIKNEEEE

BHK-21 cells = assay: Cell-based cytotoxicity assay; parameters: species or system Baby Hamster
[3] = read-out: IC50 (protease activity), mean ± SD of two replicates, 25 nM DENV2 protease, 25 μM substrate Bz-Nle-Lys-Arg-Arg-AMC, 30 min, inhibitor concentrations 1.56-200 μM

Row | SMILES | oleic acid-induced lipid droplets (LD), Oil Red O [1] | CC50 at 24 h ([2]; BHK-21 cells) [µM] | IC50 (actin) [µM] | EC50 (DENV2) [µM] | EC50 (DENV2 replicon) [µM] | IC50 (DENV2 NS2B-NS3pro) [µM] | CC50 at 24 h [2] [µM] | IC50 (DENV2 NS2B-NS3pro; [3]) [µM] | CC50 (BHK-21 cells) [µM]
1 | COc1cc(C=CC(=O)CC(=O)C=Cc2ccc(O)c(OC)c2)ccc1O [CC1, 1,7-bis(4-hydroxy-3-methoxyphenyl)-1,6-heptadiene-3,5-dione, reference compound] | affected LD levels | 49 ± 8.24 | 16 | 14 ± 4.62 | 13.9 ± 2.08 | 66 ± 13.1 |  |  | 
2 | O=C(/C=C/c1ccc(O)cc1)CC(=O)/C=C/c1ccc(O)cc1 [CC2, Bisdemethoxycurcumin] |  |  |  | 6.49 ± 0.22 | 26.4 ± 3.67 | 36.2 ± 9.67 | 43.4 ± 5.19 |  | 
3 | COc1cc(/C=C2\CC/C(=C\c3ccc(O)c(OC)c3)C2=O)ccc1O [CC4] |  |  |  |  |  |  |  | 43.9 ± 10.1 | 
4 | COc1cc(C=C2CCCC(=Cc3ccc(O)c(OC)c3)C2=O)ccc1O [CC5] |  |  |  |  |  |  |  | 61 ± 8.7 | 25.5 ± 2.64
